Key:
[1] = molecular target: Mitogen-activated protein kinase 8 (Homo sapiens, UniProt P45983); conditions: 1 uM
[2] = AUC (0 to 12 hrs) in rat 100 mg/kg, po; type: ADME, organism-based; parameters: time < 12 hr, dose 100 mg/kg, route oral; conditions: plasma
Method in brief: (§1)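 Rat oral dose escalation at 10, 30, 55 and 100 mg/kg. Gavage at 5 mL/kg in 40% HPβCD after an overnight fast. Serial tail-vein blood was drawn into heparinized tubes. Plasma was protein-precipitated with acetonitrile and assayed by LC-MS/MS. Cmax and AUC0–12 were derived noncompartmentally; n = 2 at 10 mg/kg.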

[3] = Half life in CD-1 mouse at 1 mg/kg, iv; type: ADME, organism-based; parameters: dose 1 mg/kg, route intravenous; conditions: in vivo
Method in brief: (§2)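 Mouse PK. IV via the lateral tail vein in 3% DMSO/30% Solutol/67% PBS, or oral gavage in 100% PEG400, 100 μL dose volume, after an overnight fast. Trunk blood was taken from three mice per time point over 6 h. Plasma was acetonitrile-precipitated and analysed by LC-MS/MS. Parameters were derived noncompartmentally.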

[4] = Cmax in SCID mouse at 10 mg/kg, po; type: ADME, organism-based; parameters: dose 10 mg/kg, route oral; conditions: in vivo
Method in brief: as §2

[5] = molecular target: ALK tyrosine kinase receptor (Homo sapiens, UniProt Q9UM73); assay: Inhibition of ALK tyrosine phosphorylation in human Karpas-299 cells after 2 hrs in presence of mouse plasma; type: cell-based
[6] = molecular target: Activated CDC42 kinase 1 (Homo sapiens, UniProt Q07912); conditions: 1 uM
Sequence of Activated CDC42 kinase 1 (Q07912 whole entry, looked up): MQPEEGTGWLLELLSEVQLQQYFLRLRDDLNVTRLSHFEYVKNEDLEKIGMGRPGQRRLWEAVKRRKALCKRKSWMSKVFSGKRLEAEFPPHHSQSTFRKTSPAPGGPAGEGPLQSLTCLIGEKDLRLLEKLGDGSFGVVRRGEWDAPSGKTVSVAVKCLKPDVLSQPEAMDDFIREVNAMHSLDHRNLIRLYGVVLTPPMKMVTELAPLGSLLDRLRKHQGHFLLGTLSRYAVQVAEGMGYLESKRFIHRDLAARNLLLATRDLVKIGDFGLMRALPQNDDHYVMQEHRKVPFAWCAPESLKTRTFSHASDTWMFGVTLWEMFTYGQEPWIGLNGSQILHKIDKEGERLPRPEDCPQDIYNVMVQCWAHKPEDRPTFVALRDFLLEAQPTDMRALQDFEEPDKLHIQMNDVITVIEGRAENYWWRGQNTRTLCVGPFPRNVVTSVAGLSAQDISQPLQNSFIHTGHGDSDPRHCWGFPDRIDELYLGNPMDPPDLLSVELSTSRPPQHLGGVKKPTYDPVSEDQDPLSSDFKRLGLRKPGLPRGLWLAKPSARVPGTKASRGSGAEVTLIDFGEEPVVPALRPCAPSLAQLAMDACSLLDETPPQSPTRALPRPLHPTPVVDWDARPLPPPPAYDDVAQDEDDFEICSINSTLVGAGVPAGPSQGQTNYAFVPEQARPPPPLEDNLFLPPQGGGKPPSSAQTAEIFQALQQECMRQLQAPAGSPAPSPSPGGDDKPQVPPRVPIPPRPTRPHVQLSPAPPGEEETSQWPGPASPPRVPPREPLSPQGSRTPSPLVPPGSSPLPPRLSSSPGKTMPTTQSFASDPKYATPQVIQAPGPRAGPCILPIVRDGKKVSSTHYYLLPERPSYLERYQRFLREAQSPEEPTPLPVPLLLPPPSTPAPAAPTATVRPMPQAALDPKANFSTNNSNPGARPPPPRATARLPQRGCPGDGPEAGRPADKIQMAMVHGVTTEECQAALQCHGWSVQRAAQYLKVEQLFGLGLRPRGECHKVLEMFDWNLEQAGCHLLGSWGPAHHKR

[7] = molecular target: Ribosomal protein S6 kinase alpha-6 (Homo sapiens, UniProt Q9UK32); conditions: 1 uM
Sequence of Ribosomal protein S6 kinase alpha-6 (Q9UK32 whole entry): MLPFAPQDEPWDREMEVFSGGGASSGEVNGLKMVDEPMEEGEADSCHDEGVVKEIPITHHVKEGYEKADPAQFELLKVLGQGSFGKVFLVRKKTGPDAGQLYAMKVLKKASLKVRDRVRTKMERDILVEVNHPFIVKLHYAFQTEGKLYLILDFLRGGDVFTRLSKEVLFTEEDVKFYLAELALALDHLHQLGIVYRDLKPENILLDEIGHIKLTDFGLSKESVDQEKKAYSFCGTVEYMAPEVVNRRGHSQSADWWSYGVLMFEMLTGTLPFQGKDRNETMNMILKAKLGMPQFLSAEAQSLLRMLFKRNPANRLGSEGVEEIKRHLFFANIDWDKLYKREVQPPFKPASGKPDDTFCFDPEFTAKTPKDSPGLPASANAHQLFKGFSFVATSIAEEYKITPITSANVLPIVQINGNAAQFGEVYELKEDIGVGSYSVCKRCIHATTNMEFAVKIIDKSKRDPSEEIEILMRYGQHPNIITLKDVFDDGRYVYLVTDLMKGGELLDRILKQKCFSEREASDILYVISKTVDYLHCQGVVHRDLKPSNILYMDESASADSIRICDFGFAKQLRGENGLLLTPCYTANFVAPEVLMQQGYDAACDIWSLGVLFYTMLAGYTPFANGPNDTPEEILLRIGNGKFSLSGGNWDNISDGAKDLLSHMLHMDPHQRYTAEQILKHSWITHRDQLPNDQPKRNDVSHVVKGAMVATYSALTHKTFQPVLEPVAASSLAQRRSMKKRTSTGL

[8] = molecular target: NUAK family SNF1-like kinase 1 (Homo sapiens, UniProt O60285); assay: Inhibition of human ARK5
Sequence of NUAK family SNF1-like kinase 1 (O60285 whole entry): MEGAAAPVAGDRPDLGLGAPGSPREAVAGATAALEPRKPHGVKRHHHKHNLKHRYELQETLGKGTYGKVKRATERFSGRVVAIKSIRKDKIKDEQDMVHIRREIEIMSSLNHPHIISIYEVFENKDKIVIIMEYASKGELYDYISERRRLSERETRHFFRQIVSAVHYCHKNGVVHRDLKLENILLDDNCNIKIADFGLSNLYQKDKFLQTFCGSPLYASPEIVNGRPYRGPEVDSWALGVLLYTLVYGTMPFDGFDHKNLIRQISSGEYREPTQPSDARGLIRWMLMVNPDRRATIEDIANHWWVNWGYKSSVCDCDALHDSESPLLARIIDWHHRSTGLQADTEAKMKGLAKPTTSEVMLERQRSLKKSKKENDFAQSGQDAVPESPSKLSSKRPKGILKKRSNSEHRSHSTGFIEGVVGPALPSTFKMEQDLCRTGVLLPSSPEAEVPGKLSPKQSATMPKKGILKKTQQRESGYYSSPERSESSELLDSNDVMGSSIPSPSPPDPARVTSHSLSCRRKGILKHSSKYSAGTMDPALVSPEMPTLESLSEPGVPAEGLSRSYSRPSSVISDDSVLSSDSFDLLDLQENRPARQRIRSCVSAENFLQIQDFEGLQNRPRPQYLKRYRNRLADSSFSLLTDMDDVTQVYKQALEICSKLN

[9] = Drug level in SCID mouse tumor xenografted with human KARPAS299 cells expressing NPM-ALK at 30 mg/kg, po after 6 hrs by LC-MS/MS analysis; type: ADME, organism-based, Neoplasm, KARPAS-299; parameters: dose 30 mg/kg, route oral; conditions: read-out: Drug uptake
[10] = Tmax in Sprague-Dawley rat at 10 mg/kg, po; type: ADME, organism-based; parameters: dose 10 mg/kg, route oral; conditions: in vivo
Method in brief: (§3)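 PK: overnight-fasted animals. Rat oral gavage 5 mL/kg in 40% HPβCD, serial tail-vein blood over 6 h. Dog oral gavage 1 mL/kg, monkey nasogastric 2 mL/kg, femoral-vein blood over 24 h. Plasma protein-precipitated with acetonitrile, LCMS/MS with internal standard; noncompartmental analysis, individual animals n = 3, mean ± SEM.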

[11] = molecular target: Mitogen-activated protein kinase kinase kinase kinase 2 (Homo sapiens, UniProt Q12851); assay: Inhibition of human GCK
Method in brief: (§4)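 Millipore KinaseProfiler activity assays on a 259-kinase panel; kinases inhibited by ≥90% at 1 μM then taken to full IC50 determination.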

[12] = molecular target: Tyrosine-protein kinase Fer (Homo sapiens, UniProt P16591); conditions: 1 uM
Sequence of Tyrosine-protein kinase Fer (P16591 whole entry, looked up): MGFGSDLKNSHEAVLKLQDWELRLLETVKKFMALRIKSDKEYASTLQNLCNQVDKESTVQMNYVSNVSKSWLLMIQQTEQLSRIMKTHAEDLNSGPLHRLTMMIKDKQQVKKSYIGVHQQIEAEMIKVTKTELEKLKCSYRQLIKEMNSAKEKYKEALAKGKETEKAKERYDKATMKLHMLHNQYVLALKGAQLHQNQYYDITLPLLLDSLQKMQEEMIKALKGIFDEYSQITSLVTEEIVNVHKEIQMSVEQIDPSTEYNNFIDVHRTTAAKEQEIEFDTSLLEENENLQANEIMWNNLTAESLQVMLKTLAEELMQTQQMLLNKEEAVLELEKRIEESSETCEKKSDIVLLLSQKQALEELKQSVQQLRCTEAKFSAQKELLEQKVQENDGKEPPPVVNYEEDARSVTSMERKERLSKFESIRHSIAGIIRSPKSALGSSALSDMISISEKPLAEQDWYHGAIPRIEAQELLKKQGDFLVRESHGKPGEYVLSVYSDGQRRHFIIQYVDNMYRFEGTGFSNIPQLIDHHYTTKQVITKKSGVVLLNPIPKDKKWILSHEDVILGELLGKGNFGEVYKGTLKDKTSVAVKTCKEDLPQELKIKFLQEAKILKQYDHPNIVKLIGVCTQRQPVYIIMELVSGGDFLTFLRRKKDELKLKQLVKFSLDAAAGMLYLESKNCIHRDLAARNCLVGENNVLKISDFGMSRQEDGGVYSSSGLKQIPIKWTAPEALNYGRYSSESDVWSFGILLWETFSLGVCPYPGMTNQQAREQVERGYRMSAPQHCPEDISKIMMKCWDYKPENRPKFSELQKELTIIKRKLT

[13] = AUC in SCID mouse at 1 mg/kg, iv; type: ADME, organism-based; parameters: dose 1 mg/kg, route intravenous; conditions: plasma
Method in brief: as §2

[14] = Plasma concentration in SCID/beige mouse xenografted with human KARPAS299 cells expressing NPM-ALK at 30 mg/kg, po bid after 2 hrs post last dose by LC-MS/MS analysis; type: ADME, organism-based, KARPAS-299; parameters: dose 30 mg/kg, route oral
Method in brief: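 Female SCID/beige mice (6–8 weeks), Karpas-299 cells implanted sc in left flank; at ~600 mm³ randomized (8–10/group), dosed orally in PEG400, 100 μL, b.i.d. for 12 days. Body weight every 2–3 days; plasma and tumor sampled 2 h after final dose, drug by LCMS/MS; Mann–Whitney rank sum statistics.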

[15] = Half life in Beagle dog at 10 mg/kg, po; type: ADME, organism-based, Canis lupus familiaris; parameters: dose 10 mg/kg, route oral; conditions: in vivo
Method in brief: (§5)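 Dog and monkey PK. IV 0.5 mL/kg in 40% HPβCD via the saphenous vein. Oral dosing was 1 mL/kg by gavage in dogs and 2 mL/kg by nasogastric tube in monkeys, after an overnight fast. Serial femoral-vein blood was taken into heparin over 24 h. Plasma was acetonitrile-precipitated and analysed by LC-MS/MS. Parameters were noncompartmental, n = 3, mean ± SEM.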

[16] = Half life in Sprague-Dawley rat at 1 mg/kg, iv; type: ADME, organism-based; parameters: dose 1 mg/kg, route intravenous; conditions: in vivo
Method in brief: (§6)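 Rat PK. IV via the lateral tail vein, 1 mL/kg in 3% DMSO/30% Solutol/67% PBS, or oral gavage at 5 mL/kg in 40% HPβCD, after an overnight fast. Serial tail-vein blood was taken into heparin over 6 h. Plasma was acetonitrile-precipitated and analysed by LC-MS/MS. Parameters were noncompartmental, n = 3, mean ± SEM.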

[17] = Volume of distribution in Beagle dog at 1 mg/kg, iv; type: ADME, organism-based, Canis lupus familiaris; parameters: dose 1 mg/kg, route intravenous; conditions: in vivo
Method in brief: (§7)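 IV PK: rats via lateral tail vein (1 mL/kg; 3% DMSO/30% Solutol/67% PBS), serial tail-vein blood over 6 h. Dogs and monkeys via saphenous vein (0.5 mL/kg in 40% HPβCD), femoral-vein blood over 24 h. Acetonitrile protein precipitation, LCMS/MS; noncompartmental parameters from individual animals, n = 3, mean ± SEM.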

[18] = Volume of distribution in SCID mouse at 1 mg/kg, iv; type: ADME, organism-based; parameters: dose 1 mg/kg, route intravenous; conditions: in vivo
Method in brief: (§8)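 Mouse IV PK: lateral tail vein dosing, 100 μL in 3% DMSO/30% Solutol/67% PBS; trunk blood from three mice per time point over 6 h. Plasma precipitated with acetonitrile, drug quantified by LCMS/MS against internal standard; noncompartmental analysis.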

[19] = Cmax in rat at 10 mg/kg, po; type: ADME, organism-based; parameters: dose 10 mg/kg, route oral; conditions: in vivo
Method in brief: as §1

[20] = molecular target: Receptor-type tyrosine-protein kinase FLT3 (Homo sapiens, UniProt P36888); assay: Inhibition of human Flt3
Sequence of Receptor-type tyrosine-protein kinase FLT3 (P36888 whole entry): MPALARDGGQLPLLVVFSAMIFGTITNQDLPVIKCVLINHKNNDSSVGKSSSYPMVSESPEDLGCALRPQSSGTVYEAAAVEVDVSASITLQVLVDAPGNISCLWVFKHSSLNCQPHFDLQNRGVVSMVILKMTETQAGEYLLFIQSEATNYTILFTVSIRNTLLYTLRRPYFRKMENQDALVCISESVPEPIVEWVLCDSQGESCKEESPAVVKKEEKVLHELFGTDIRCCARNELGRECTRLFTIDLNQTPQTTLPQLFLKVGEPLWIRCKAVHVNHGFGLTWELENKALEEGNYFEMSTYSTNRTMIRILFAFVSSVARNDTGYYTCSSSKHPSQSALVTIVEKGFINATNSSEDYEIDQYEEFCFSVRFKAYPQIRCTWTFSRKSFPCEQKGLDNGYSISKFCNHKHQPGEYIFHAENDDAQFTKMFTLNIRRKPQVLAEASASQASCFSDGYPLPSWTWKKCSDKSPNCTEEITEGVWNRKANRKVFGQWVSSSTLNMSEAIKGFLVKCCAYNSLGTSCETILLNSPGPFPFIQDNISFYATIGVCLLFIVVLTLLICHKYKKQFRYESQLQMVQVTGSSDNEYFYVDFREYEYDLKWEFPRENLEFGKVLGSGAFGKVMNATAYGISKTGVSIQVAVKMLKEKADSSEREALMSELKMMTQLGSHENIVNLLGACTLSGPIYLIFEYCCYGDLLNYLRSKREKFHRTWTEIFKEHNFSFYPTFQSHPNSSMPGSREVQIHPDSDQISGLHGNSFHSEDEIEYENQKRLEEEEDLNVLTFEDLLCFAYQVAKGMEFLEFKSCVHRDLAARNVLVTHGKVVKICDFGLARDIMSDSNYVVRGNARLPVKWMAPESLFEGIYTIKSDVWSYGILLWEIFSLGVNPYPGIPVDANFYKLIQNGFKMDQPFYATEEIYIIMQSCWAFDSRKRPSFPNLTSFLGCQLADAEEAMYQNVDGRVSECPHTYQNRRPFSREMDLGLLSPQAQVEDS
Method in brief: as §4

[21] = AUC in Beagle dog at 1 mg/kg, iv; type: ADME, organism-based, Canis lupus familiaris; parameters: dose 1 mg/kg, route intravenous; conditions: plasma
Method in brief: as §5

[22] = Cmax in Sprague-Dawley rat at 10 mg/kg, po; type: ADME, organism-based; parameters: dose 10 mg/kg, route oral; conditions: in vivo
Method in brief: as §6

[23] = Plasma clearance in SCID mouse at 1 mg/kg, iv; type: ADME, organism-based; parameters: dose 1 mg/kg, route intravenous
Method in brief: as §8

[24] = Plasma concentration in SCID mouse xenografted with human KARPAS299 cells expressing NPM-ALK at 30 mg/kg, po after 2 hrs by LC-MS/MS analysis; type: ADME, organism-based, KARPAS-299; parameters: dose 30 mg/kg, route oral
Method in brief: (§9)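 Pharmacodynamic study: SCID mice bearing subcutaneous Karpas-299 xenografts given single 30 mg/kg oral dose; plasma drug levels measured by LCMS/MS, reported as mean ± SEM.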

[25] = AUC in Sprague-Dawley rat at 1 mg/kg, iv; type: ADME, organism-based; parameters: dose 1 mg/kg, route intravenous; conditions: plasma
Method in brief: as §6

[26] = Volume of distribution in CD-1 mouse at 1 mg/kg, iv; type: ADME, organism-based; parameters: dose 1 mg/kg, route intravenous; conditions: in vivo
Method in brief: as §8

[27] = Tmax in Beagle dog at 10 mg/kg, po; type: ADME, organism-based, Canis lupus familiaris; parameters: dose 10 mg/kg, route oral; conditions: in vivo
Method in brief: as §3

[28] = molecular target: Tyrosine-protein kinase Fes/Fps (Homo sapiens, UniProt P07332); assay: Inhibition of human Fes
Method in brief: as §4

[29] = Plasma concentration in SCID mouse xenografted with human KARPAS299 cells expressing NPM-ALK at 30 mg/kg, po after 12 hrs by LC-MS/MS analysis; type: ADME, organism-based, KARPAS-299; parameters: dose 30 mg/kg, route oral
Method in brief: as §9

[30] = molecular target: Receptor-type tyrosine-protein kinase FLT3 (Homo sapiens) (UniProt P36888); conditions: 1 uM
Sequence of Receptor-type tyrosine-protein kinase FLT3 (Homo sapiens) (P36888 whole entry): as above

[31] = Volume of distribution in Sprague-Dawley rat at 1 mg/kg, iv; type: ADME, organism-based; parameters: dose 1 mg/kg, route intravenous; conditions: in vivo
Method in brief: as §7

[32] = molecular target: Serine/threonine-protein kinase Chk2 (Homo sapiens, UniProt O96017); conditions: 1 uM
[33] = Half life in cynomolgus monkey at 1 mg/kg, iv; type: ADME, organism-based, Macaca fascicularis; parameters: dose 1 mg/kg, route intravenous; conditions: in vivo
Method in brief: as §5

Sequence of Mitogen-activated protein kinase 8 (P45983 whole entry): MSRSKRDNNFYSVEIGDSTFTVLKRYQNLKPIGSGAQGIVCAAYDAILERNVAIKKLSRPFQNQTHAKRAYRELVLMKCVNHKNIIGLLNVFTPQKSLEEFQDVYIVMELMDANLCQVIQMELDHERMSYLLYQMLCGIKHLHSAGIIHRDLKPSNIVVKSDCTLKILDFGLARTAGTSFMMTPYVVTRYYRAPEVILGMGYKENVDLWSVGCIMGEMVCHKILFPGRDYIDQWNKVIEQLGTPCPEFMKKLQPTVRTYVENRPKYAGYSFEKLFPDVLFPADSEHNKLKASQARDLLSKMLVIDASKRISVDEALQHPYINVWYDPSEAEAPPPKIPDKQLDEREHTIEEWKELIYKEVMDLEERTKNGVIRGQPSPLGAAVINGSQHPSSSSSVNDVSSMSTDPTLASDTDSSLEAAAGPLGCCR

SMILES: COc1c(Nc2ncc(Cl)c(N[C@H]3[C@@H](C(N)=O)[C@@H]4C=C[C@H]3C4)n2)ccc2c1CC[C@@H](N1CCOCC1)CC2
- inhibition [1]: > 90%
- AUC(0-t) at 12 h [2]: 38200 ng·h/mL
- half-life [3]: 0.7 h
- Cmax [4]: 2750 ng/mL
- IC50 [5]: 20 nM
- inhibition [6]: > 90%
- inhibition [7]: > 90%
- IC50 [8]: 26 nM
- concentration at 6 h [9]: 2870 ng/g
- Tmax [10]: 1.3 h
- IC50 [11]: 60 nM
- inhibition [12]: > 90%
- AUC [13]: 3020 ng·h/mL
- concentration at 2 h [14]: 4270 ng/mL
- half-life [15]: 3.3 h
- half-life [16]: 0.9 h
- Vd [17]: 8.2 L/kg
- Vd [18]: 0.8 L/kg
- Cmax [19]: 349 ng/mL
- IC50 [20]: 88 nM
- AUC [21]: 409 ng·h/mL
- Cmax [22]: 599 ng/mL
- clearance [23]: 6 mL/min/kg
- concentration at 2 h [24]: 4180 ng/mL
- AUC [25]: 989 ng·h/mL
- Vd [26]: 1.8 L/kg
- Tmax [27]: 0.8 h
- IC50 [28]: 99 nM
- concentration at 12 h [29]: 1570 ng/mL
- inhibition [30]: > 90%
- Vd [31]: 1.3 L/kg
- inhibition [32]: > 90%
- half-life [33]: 1.2 h
